Laboratory results as given in ChEMBL document CHEMBL1126620, “Systematic substitution of an oxytocin antagonist with D-amino acids: unexpected high antagonistic potency of the D-Cys6-substituted analogue” (J Med Chem, 1993).

tested on: Rattus norvegicus; test: In vivo evaluation for the competitive antagonism of Antidiuretic action in the rat determined by the rat antidiuretic assay; details: Urine, read-out: pA2 (converted)

| Structure (SMILES) | Kb |
| --- | --- |
| CC[C@H](C)[C@@H]1NC(=O)[C@@H](Cc2c[nH]c3ccccc23)NC(=O)CC2(CCCCC2)SSC[C@@H](C(=O)N2CCC[C@H]2C(=O)N[C@H](CCCN=C(N)N)C(=O)NCC(N)=O)NC(=O)[C@H](CC(N)=O)NC(=O)[C@H](CCC(N)=O)NC1=O | > 2510 nM |
| CC[C@H](C)[C@@H]1NC(=O)[C@@H](Cc2c[nH]c3ccccc23)NC(=O)CC2(CCCCC2)SSC[C@@H](C(=O)N2CCC[C@H]2C(=O)N[C@@H](CCCN=C(N)N)C(=O)NCC(N)=O)NC(=O)[C@H](CC(N)=O)NC(=O)[C@H](CCC(N)=O)NC1=O | > 1260 nM |
| CC[C@H](C)[C@@H]1NC(=O)[C@@H](Cc2c[nH]c3ccccc23)NC(=O)CC2(CCCCC2)SSC[C@H](C(=O)N2CCC[C@H]2C(=O)N[C@@H](CCCN=C(N)N)C(=O)NCC(N)=O)NC(=O)[C@H](CC(N)=O)NC(=O)[C@H](CCC(N)=O)NC1=O | > 501 nM |

species on record: Rattus norvegicus; test: In vitro competitive antagonist effect of OT contractile action in the rat uterus determined by the rat oxytocic assay in presence of Mg2+; assay type: functional; details: read-out: pA2 (converted)
How it was run: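 Isolated rat uterus, oxytocin-induced contraction, bath containing magnesium salts; pA2 (negative log molar antagonist concentration halving agonist response) obtained by Schild method from at least four separate assays.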

| Structure (SMILES) | Kb |
| --- | --- |
| CC[C@H](C)[C@@H]1NC(=O)[C@@H](Cc2c[nH]c3ccccc23)NC(=O)CC2(CCCCC2)SSC[C@@H](C(=O)N2CCC[C@H]2C(=O)N[C@@H](CCCNC(=N)N)C(=O)NCC(N)=O)NC(=O)[C@H](CC(N)=O)NC(=O)[C@@H]([C@H](C)O)NC1=O | 11200 nM |
| CC[C@H](C)[C@@H]1NC(=O)[C@@H](Cc2c[nH]c3ccccc23)NC(=O)CC2(CCCCC2)SSC[C@@H](C(=O)N2CCC[C@H]2C(=O)N[C@H](CCCN=C(N)N)C(=O)NCC(N)=O)NC(=O)[C@H](CC(N)=O)NC(=O)[C@H](CCC(N)=O)NC1=O | 12.3 nM |
| CC[C@@H](C)[C@H]1NC(=O)[C@@H](Cc2c[nH]c3ccccc23)NC(=O)CC2(CCCCC2)SSC[C@@H](C(=O)N2CCC[C@H]2C(=O)N[C@@H](CCCN=C(N)N)C(=O)NCC(N)=O)NC(=O)[C@H](CC(N)=O)NC(=O)[C@H](CCC(N)=O)NC1=O | 5890 nM |
| CC[C@H](C)[C@@H]1NC(=O)[C@@H](Cc2c[nH]c3ccccc23)NC(=O)CC2(CCCCC2)SSC[C@@H](C(=O)N2CCC[C@@H]2C(=O)N[C@@H](CCCN=C(N)N)C(=O)NCC(N)=O)NC(=O)[C@H](CC(N)=O)NC(=O)[C@H](CCC(N)=O)NC1=O | 14.1 nM |
| CC[C@H](C)[C@@H]1NC(=O)[C@@H](Cc2c[nH]c3ccccc23)NC(=O)CC2(CCCCC2)SSC[C@@H](C(=O)N2CCC[C@H]2C(=O)N[C@@H](CCCN=C(N)N)C(=O)NCC(N)=O)NC(=O)[C@H](CC(N)=O)NC(=O)[C@@H](CCCNC(N)=O)NC1=O | 3090 nM |
| CC[C@H](C)[C@H]1NC(=O)[C@@H](Cc2c[nH]c3ccccc23)NC(=O)CC2(CCCCC2)SSC[C@@H](C(=O)N2CCC[C@H]2C(=O)N[C@@H](CCCN=C(N)N)C(=O)NCC(N)=O)NC(=O)[C@H](CC(N)=O)NC(=O)[C@H](CCC(N)=O)NC1=O | 7760 nM |
| CC[C@H](C)[C@@H]1NC(=O)[C@@H](Cc2c[nH]c3ccccc23)NC(=O)CC2(CCCCC2)SSC(C)(C)[C@H](C(=O)N2CCC[C@H]2C(=O)N[C@@H](CCCNC(=N)N)C(=O)NCC(N)=O)NC(=O)[C@H](CC(N)=O)NC(=O)[C@H](CCC(N)=O)NC1=O | 10.5 nM |
| CC[C@H](C)[C@@H]1NC(=O)[C@@H](Cc2c[nH]c3ccccc23)NC(=O)CC2(CCCCC2)SSC[C@@H](C(=O)N2CCC[C@H]2C(=O)N[C@@H](CCCN=C(N)N)C(=O)NCC(N)=O)NC(=O)[C@H](CC(N)=O)NC(=O)[C@@H](CC(N)=O)NC1=O | 3890 nM |
| CC[C@H](C)[C@@H]1NC(=O)[C@@H](Cc2c[nH]c3ccccc23)NC(=O)CC2(CCCCC2)SSC[C@H](C(=O)N2CCC[C@H]2C(=O)N[C@@H](CCCN=C(N)N)C(=O)NCC(N)=O)NC(=O)[C@H](CC(N)=O)NC(=O)[C@H](CCC(N)=O)NC1=O | 5.13 nM |
